Measurements as given in ChEMBL document CHEMBL4266027, “Cyanobufalins: Cardioactive Toxins from Cyanobacterial Blooms” (J Nat Prod, 2018).
pEC50: −log10 of the molar value.

What was measured:
SK-OV-3 = assay: Cytotoxicity against human SKOV3 cells assessed as decrease in cell viability after 72 hrs by MTS assay; format: functional, cell-based; conditions: SK-OV-3, 72 h
Method in brief: (§1)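 Cell proliferation assay using the MTS reagent. Compounds were tested as a dilution series, and EC50 values were derived from the concentration–response data.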

HCT-116 = assay: Cytotoxicity against human HCT116 cells assessed as decrease in cell viability after 72 hrs by MTS assay; format: functional, cell-based; conditions: HCT-116, 72 h; method in brief: as §1
HepG2 = assay: Cytotoxicity against human HepG2 cells assessed as decrease in cell viability after 72 hrs by MTS assay; format: functional, cell-based; conditions: HepG2, 72 h; method in brief: as §1
MES-SA = assay: Cytotoxicity against human MESSA cells assessed as decrease in cell viability after 72 hrs by MTS assay; format: functional, cell-based; method in brief: as §1
MES-SA/Dx5 = assay: Cytotoxicity against human MES-SA/Dx5 cells assessed as decrease in cell viability after 72 hrs by MTS assay; format: functional, cell-based; conditions: MES-SA/Dx5, 72 h; method in brief: as §1
786-0 = assay: Cytotoxicity against human 786-O cells assessed as decrease in cell viability after 72 hrs by MTS assay; format: functional, cell-based; conditions: 786-0, 72 h; method in brief: as §1
MCF7 = assay: Cytotoxicity against human MCF7 cells assessed as decrease in cell viability after 72 hrs by MTS assay; format: functional, cell-based; conditions: MCF7, 72 h; method in brief: as §1
BXPC-3 = assay: Cytotoxicity against human BxPC3 cells assessed as decrease in cell viability after 72 hrs by MTS assay; format: functional, cell-based; conditions: BXPC-3, 72 h; method in brief: as §1
U-87 MG = assay: Cytotoxicity against human U87MG cells assessed as decrease in cell viability after 72 hrs by MTS assay; format: functional, cell-based, U-87MG ATCC; method in brief: as §1
NCI-H1975 = assay: Cytotoxicity against human NCI-H1975 cells assessed as decrease in cell viability after 72 hrs by MTS assay; format: functional, cell-based; conditions: NCI-H1975, 72 h; method in brief: as §1
HUVEC = assay: Cytotoxicity against human HUVEC cells assessed as decrease in cell viability after 72 hrs by MTS assay; format: cell-based; method in brief: as §1
CCRF S-180 = assay: Cytotoxicity against mouse S180 cells assessed as decrease in cell viability after 72 hrs by MTS assay; format: functional, cell-based; conditions: CCRF S-180, 72 h; method in brief: as §1

For CC1(C)[C@H]2OC(=O)O[C@H]2[C@@H](O)[C@]2(C=O)[C@H]3CC[C@]4(C)[C@@H](c5ccc(=O)oc5)[C@@H](Cl)C[C@]4(O)C3=CC[C@@H]12, the pEC50 (SK-OV-3) was 6.28, the pEC50 (HCT-116) was 6.21 and the pEC50 (HepG2) was 5.89. The pEC50 (MES-SA) was 6.03, the pEC50 (MES-SA/Dx5) was 6.14 and the pEC50 (786-0) was 6.46. The pEC50 (MCF7) was 6.02, the pEC50 (BXPC-3) was 6.00 and the pEC50 (U-87 MG) was 6.21. The pEC50 (NCI-H1975) was 6.23, the pEC50 (HUVEC) was 6.10 and the pEC50 (CCRF S-180) was under 4.70.
